This note sets out measurements from ChEMBL document CHEMBL3862028, “Exploring N-Arylsulfonyl-l-proline Scaffold as a Platform for Potent and Selective αvβ1 Integrin Inhibitors” (ACS Med Chem Lett, 2016).

Structures are written as SMILES.

The target of one assay is Integrin alpha-V/beta-1 (Homo sapiens, UniProt P05556+P06756). The assay is described as follows: Inhibition of integrin alphaVbeta1 (unknown origin)-mediated CHO cell adhesion to fibronectin preincubated for 15 to 30 mins followed by 60 min incubation for adhesion by crystal violet staining based cell adhesion assay. Summed up: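 α5-deficient CHO cells engineered to express αvβ1 were tested for adhesion to fibronectin (0.3 mg/ml). Values reported as pIC50 (–logIC50, M) with standard deviation, n=3.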
Sequence of Integrin alpha-V/beta-1 (P05556 21-798 limits assumed): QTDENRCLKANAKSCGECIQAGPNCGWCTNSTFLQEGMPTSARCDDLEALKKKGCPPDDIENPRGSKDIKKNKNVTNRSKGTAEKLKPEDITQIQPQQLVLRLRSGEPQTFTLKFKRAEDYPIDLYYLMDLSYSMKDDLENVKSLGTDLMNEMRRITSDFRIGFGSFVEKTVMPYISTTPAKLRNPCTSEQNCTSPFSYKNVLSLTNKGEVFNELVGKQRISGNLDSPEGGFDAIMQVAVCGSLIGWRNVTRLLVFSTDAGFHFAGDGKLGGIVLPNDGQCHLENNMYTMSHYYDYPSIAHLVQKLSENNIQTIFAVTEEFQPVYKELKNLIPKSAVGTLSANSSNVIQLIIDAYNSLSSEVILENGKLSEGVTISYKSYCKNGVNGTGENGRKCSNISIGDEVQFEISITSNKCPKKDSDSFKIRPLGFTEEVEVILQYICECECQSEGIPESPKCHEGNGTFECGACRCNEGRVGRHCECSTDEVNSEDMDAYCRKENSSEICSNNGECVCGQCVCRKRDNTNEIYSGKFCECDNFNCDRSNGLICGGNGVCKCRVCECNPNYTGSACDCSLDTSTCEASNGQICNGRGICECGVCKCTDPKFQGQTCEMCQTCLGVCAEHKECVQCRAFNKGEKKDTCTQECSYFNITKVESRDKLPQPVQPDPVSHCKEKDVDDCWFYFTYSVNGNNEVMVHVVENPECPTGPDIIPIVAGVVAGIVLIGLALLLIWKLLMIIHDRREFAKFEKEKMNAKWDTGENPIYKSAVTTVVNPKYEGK
Sequence of Integrin alpha-V/beta-1 (P06756 31-889 limits assumed): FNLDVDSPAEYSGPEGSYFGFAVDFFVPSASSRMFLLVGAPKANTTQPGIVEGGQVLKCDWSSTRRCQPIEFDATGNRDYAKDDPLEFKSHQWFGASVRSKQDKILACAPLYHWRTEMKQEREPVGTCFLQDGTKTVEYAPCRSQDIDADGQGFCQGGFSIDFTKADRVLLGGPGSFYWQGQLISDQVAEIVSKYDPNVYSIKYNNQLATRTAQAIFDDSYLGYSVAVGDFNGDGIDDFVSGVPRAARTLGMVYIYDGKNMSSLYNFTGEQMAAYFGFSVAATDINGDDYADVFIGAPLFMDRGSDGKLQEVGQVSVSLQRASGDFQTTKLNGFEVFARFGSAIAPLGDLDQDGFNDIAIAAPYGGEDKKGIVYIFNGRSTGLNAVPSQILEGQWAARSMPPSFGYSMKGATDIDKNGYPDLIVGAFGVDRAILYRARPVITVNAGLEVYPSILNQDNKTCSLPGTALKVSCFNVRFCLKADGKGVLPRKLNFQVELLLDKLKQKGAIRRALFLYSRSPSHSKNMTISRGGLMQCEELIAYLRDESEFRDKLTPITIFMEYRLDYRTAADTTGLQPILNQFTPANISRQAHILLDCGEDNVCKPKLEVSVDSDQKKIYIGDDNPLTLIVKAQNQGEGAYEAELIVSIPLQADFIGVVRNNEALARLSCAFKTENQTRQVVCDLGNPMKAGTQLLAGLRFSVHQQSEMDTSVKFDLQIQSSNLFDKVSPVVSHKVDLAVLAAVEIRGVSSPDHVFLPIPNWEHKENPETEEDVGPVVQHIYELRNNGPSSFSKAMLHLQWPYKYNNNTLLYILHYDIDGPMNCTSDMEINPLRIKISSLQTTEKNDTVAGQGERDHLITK
Sequence of Integrin alpha-V/beta-1 (P06756 891-1048 limits assumed): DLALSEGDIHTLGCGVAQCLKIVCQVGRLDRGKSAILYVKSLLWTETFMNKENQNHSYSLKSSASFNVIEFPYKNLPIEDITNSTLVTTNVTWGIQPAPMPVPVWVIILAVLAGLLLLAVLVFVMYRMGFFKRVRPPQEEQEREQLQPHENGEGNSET

Another assay concerns the target Integrin alpha-5/beta-1 (Homo sapiens, UniProt P05556+P08648). The assay can be described thus: Inhibition of human integrin alpha5beta1-mediated human SW480 cell adhesion to fibronectin preincubated for 15 to 30 mins followed by 60 min incubation for adhesion by crystal violet staining based cell adhesion assay. Summed up:
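Colon carcinoma SW480 cells plated on fibronectin (0.3 mg/ml) to isolate α5β1-dependent adhesion. Values reported as pIC50 (–logIC50, M) with standard deviation, n=3.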

Another assay addresses Integrin alpha-V/beta-3 (Homo sapiens, UniProt P05106+P06756). The assay can be described thus: Inhibition of human integrin alphaVbeta3-mediated human SW480 cell adhesion to fibrinogen preincubated for 15 to 30 mins followed by 60 min incubation for adhesion by crystal violet staining based cell adhesion assay. The essentials:
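Adhesion of SW480 cells transfected with human β3 to fibrinogen (1 mg/ml), isolating αvβ3. Values reported as pIC50 (–logIC50, M) with standard deviation, n=3.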

The target in the next assay is Integrin alpha-V/beta-8 (Homo sapiens, UniProt P06756+P26012). The assay can be described thus: Inhibition of human integrin alphaVbeta8-mediated human SNB19 cell adhesion to recombinant human TGFbeta1 LAP preincubated for 15 to 30 mins followed by 60 min incubation for adhesion by crystal violet staining based cell adhesion assay. Also on record: species or system SNB-19. Summed up:
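The αvβ8-expressing glioma line SNB19 was tested for adhesion to recombinant human TGFβ1 LAP (1 mg/ml). Values reported as pIC50 (–logIC50, M) with standard deviation, n=3.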

A further assay deals with Integrin alpha-V/beta-5 (Homo sapiens, UniProt P06756+P18084). The assay can be described thus: Inhibition of human wild type integrin alphaVbeta5-mediated human SW480 cell adhesion to vitronectin preincubated for 15 to 30 mins followed by 60 min incubation for adhesion by crystal violet staining based cell adhesion assay. Summed up: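 Wild-type SW480 cells adhering to vitronectin (0.1 mg/ml) served to isolate αvβ5. Values reported as pIC50 (–logIC50, M) with standard deviation, n=3.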
Sequence of Integrin alpha-V/beta-5 (P06756 31-889 limits assumed): as the sequence (P06756 31-889 limits assumed) above
Sequence of Integrin alpha-V/beta-5 (P06756 891-1048 limits assumed): as the sequence (P06756 891-1048 limits assumed) above
Sequence of Integrin alpha-V/beta-5 (P18084 24-799 limits assumed): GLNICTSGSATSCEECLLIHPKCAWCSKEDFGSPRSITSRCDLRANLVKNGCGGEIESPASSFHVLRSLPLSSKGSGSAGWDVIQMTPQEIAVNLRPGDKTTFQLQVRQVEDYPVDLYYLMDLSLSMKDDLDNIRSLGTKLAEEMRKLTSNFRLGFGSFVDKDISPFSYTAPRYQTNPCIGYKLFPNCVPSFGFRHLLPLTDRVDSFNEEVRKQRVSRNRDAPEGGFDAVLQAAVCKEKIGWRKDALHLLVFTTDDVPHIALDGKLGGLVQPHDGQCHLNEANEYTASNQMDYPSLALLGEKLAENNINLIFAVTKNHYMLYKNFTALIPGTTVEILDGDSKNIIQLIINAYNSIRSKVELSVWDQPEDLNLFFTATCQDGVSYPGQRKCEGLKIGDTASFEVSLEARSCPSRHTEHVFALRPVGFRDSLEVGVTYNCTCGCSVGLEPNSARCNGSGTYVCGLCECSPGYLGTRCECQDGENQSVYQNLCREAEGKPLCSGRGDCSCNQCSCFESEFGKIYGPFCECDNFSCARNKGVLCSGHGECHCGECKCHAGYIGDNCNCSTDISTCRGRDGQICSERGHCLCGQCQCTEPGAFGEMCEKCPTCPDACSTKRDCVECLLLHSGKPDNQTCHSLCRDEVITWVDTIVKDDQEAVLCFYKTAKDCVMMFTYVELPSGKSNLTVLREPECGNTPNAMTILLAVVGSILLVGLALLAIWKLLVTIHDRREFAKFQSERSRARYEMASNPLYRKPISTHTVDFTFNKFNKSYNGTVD

Sequence of Integrin alpha-5/beta-1 (P05556 21-798 limits assumed): as the sequence (P05556 21-798 limits assumed) above
Sequence of Integrin alpha-5/beta-1 (P08648 42-894 limits assumed): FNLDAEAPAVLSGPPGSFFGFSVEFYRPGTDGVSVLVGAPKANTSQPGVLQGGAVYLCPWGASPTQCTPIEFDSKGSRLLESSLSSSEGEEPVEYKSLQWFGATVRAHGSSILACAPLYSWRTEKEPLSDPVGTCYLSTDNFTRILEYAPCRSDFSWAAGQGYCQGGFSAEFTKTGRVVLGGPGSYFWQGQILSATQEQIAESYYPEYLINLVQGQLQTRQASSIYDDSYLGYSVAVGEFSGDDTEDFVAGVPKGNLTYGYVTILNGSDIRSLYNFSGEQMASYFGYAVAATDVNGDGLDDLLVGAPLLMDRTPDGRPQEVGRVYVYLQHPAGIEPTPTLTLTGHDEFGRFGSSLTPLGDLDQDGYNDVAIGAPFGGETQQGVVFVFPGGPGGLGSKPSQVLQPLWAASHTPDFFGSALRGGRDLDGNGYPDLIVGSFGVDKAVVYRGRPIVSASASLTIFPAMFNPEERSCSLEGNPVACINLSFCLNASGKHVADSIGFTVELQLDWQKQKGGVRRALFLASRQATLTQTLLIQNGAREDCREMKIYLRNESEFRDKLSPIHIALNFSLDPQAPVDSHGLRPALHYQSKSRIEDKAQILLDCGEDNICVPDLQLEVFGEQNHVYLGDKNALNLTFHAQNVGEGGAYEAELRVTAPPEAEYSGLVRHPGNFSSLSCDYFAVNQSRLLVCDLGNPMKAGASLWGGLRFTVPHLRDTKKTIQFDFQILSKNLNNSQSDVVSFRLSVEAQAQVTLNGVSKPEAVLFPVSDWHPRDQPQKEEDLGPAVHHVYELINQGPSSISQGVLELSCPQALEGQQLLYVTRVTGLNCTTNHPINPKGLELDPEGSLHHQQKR
Sequence of Integrin alpha-5/beta-1 (P08648 895-1049 limits assumed): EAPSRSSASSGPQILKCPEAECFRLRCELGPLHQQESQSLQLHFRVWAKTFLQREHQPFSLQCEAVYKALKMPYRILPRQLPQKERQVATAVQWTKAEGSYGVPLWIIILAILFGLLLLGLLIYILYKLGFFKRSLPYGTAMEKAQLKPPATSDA
Sequence of Integrin alpha-V/beta-8 (P06756 31-889 limits assumed): as the sequence (P06756 31-889 limits assumed) above
Sequence of Integrin alpha-V/beta-8 (P06756 891-1048 limits assumed): as the sequence (P06756 891-1048 limits assumed) above
Sequence of Integrin alpha-V/beta-8 (P26012 43-769 limits assumed): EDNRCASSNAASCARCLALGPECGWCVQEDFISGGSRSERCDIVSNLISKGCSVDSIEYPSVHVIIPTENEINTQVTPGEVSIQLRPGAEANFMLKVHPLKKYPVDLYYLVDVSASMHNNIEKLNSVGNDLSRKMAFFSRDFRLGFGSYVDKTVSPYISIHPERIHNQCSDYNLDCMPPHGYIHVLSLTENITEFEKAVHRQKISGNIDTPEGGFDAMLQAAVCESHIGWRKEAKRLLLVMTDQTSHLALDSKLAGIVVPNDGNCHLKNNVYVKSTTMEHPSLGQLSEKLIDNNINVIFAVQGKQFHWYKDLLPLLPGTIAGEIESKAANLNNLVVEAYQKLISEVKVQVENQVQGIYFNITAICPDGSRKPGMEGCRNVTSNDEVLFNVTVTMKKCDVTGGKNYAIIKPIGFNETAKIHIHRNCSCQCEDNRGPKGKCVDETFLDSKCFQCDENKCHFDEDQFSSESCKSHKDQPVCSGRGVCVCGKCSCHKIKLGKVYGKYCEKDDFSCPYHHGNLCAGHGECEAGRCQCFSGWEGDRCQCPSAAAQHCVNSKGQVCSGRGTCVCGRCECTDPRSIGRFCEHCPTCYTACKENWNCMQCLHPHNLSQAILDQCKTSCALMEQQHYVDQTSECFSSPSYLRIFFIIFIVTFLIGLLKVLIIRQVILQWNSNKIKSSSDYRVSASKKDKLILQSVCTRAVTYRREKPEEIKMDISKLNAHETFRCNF

As for `N=C(N)NCCCCC(=O)Nc1ccc(C[C@H](NC(=O)[C@@H]2CCCCN2S(=O)(=O)c2ccccc2)C(=O)O)cc1`, the IC50 on Integrin alpha-V/beta-1 (read-out: IC50) is 0.31 to 0.32 nM; at Integrin alpha-V/beta-1 (read-out: pIC50 (converted)), 0.316 nM; against Integrin alpha-5/beta-1 it was 3200 nM; against Integrin alpha-V/beta-3, 4000 nM; at Integrin alpha-V/beta-8, 2000 nM; against Integrin alpha-V/beta-5, 160 nM.

Take `Cc1ccc(NCCCC(=O)Nc2ccc(C[C@H](NC(=O)[C@@H]3CCCN3S(=O)(=O)c3ccccc3)C(=O)O)cc2)nc1`: the IC50 on Integrin alpha-V/beta-1 (read-out: IC50) worked out at 320 nM. Still for that read-out and setting: the figure for `O=C(CCCCNC1=NCCCN1)Nc1ccc(C[C@H](NC(=O)[C@@H]2CCCN2S(=O)(=O)c2ccccc2)C(=O)O)cc1` is 2 nM.

Turning to `O=C(CCCNc1ccccn1)Nc1ccc(C[C@H](NC(=O)[C@@H]2CCCN2S(=O)(=O)c2ccccc2)C(=O)O)cc1`, the IC50 at Integrin alpha-V/beta-1 (read-out: IC50) was 0.2 nM; against Integrin alpha-5/beta-1, greater than 10000 nM; on Integrin alpha-V/beta-3 it was greater than 10000 nM; at Integrin alpha-V/beta-8 it was 400 nM; against Integrin alpha-V/beta-5, greater than 10000 nM.

`N=C(N)NCCCCC(=O)Nc1ccc(C[C@H](NC(=O)[C@@H]2CCCN2S(=O)(=O)c2cccc([N+](=O)[O-])c2)C(=O)O)cc1`: the IC50 at Integrin alpha-V/beta-1 (read-out: IC50) was 13 nM. On to `N=C(N)NCCCCC(=O)Nc1ccc(C[C@H](NC(=O)[C@@H]2CCCN2S(=O)(=O)c2ccc3ccccc3c2)C(=O)O)cc1`, for which the IC50 at Integrin alpha-V/beta-1 (read-out: IC50) turned out to be 2500 nM.

`CC1(C)SCN(S(=O)(=O)c2ccccc2)[C@@H]1C(=O)N[C@@H](Cc1ccc(NC(=O)CCCCNC(=N)N)cc1)C(=O)O`: the IC50 at Integrin alpha-V/beta-1 (read-out: IC50) came to 2000 nM. Same read-out and setting: the result for `N=C(N)NCCCCC(=O)Nc1ccc(C[C@H](NC(=O)[C@@H]2CCCN2S(=O)(=O)c2cccs2)C(=O)O)cc1` reads 50 nM; that for `O=C(CCCCNc1ccccn1)Nc1ccc(C[C@H](NC(=O)[C@@H]2CCCN2S(=O)(=O)c2ccccc2)C(=O)O)cc1`, 2 nM; that for `N=C(N)NCCCCC(=O)Nc1ccc(C[C@H](NC(=O)[C@@H]2C[C@@H](F)CN2S(=O)(=O)c2ccccc2)C(=O)O)cc1`, 0.5 nM.

Consider `N=C(N)NCCCCC(=O)Nc1ccc(C[C@H](NC(=O)[C@@H]2CCCN2S(=O)(=O)c2cccnc2)C(=O)O)cc1`, for which the IC50 at Integrin alpha-V/beta-1 (read-out: IC50) was found to be 32 nM. Same read-out and setting: the figure for `N=C(N)NCCCCC(=O)Nc1ccc(C[C@H](NC(=O)[C@@H]2CCCN2S(=O)(=O)c2cc(F)cc(F)c2)C(=O)O)cc1` is 40 nM. Regarding `N=C(N)NCCCC(=O)Nc1ccc(C[C@H](NC(=O)[C@@H]2CCCCN2S(=O)(=O)c2ccccc2)C(=O)O)cc1`, the IC50 is 0.25 nM on Integrin alpha-V/beta-1 (read-out: IC50); 3200 nM on Integrin alpha-5/beta-1; 2000 nM at Integrin alpha-V/beta-3; 2500 nM on Integrin alpha-V/beta-8; 1600 nM against Integrin alpha-V/beta-5.

Consider `N=C(N)NCCCCC(=O)Nc1ccc(C[C@H](NC(=O)[C@@H]2CCCN2S(=O)(=O)c2ccccc2)C(=O)O)cc1`, for which the IC50 at Integrin alpha-V/beta-1 (read-out: IC50) is 0.63 nM; against Integrin alpha-5/beta-1, greater than 10000 nM; against Integrin alpha-V/beta-3, greater than 10000 nM; on Integrin alpha-V/beta-8 it was greater than 10000 nM; on Integrin alpha-V/beta-5, greater than 10000 nM. As to `N=C(N)NCCCCC(=O)Nc1ccc(C[C@H](NC(=O)[C@@H]2CCCN2S(=O)(=O)c2ccccc2[N+](=O)[O-])C(=O)O)cc1`, on Integrin alpha-V/beta-1 (read-out: IC50), the IC50 stood at 630 nM. `Cc1ccc(S(=O)(=O)N2CCC[C@H]2C(=O)N[C@@H](Cc2ccc(NC(=O)CCCCNC(=N)N)cc2)C(=O)O)c2ccccc12`: the IC50 on Integrin alpha-V/beta-1 (read-out: IC50) came out at 6300 nM. The same measure, in the same setting: the figure for `Cc1cc(C)cc(S(=O)(=O)N2CCC[C@H]2C(=O)N[C@@H](Cc2ccc(NC(=O)CCCNC(=N)N)cc2)C(=O)O)c1` is 790 nM; for `O=C(CCCNC1=NCCN1)Nc1ccc(C[C@H](NC(=O)[C@@H]2CCCN2S(=O)(=O)c2ccccc2)C(=O)O)cc1` it is 0.13 nM.

With `N=C(N)Nc1cccc(C(=O)Nc2ccc(C[C@H](NC(=O)[C@@H]3CCCN3S(=O)(=O)c3ccccc3)C(=O)O)cc2)c1`, the IC50 on Integrin alpha-V/beta-1 (read-out: IC50) is 0.06 nM; against Integrin alpha-5/beta-1 it was 63 nM; at Integrin alpha-V/beta-3 it was 160 nM; on Integrin alpha-V/beta-8, 40 nM; against Integrin alpha-V/beta-5, greater than 10000 nM.

Consider `N=C(N)NCCCCC(=O)Nc1ccc(C[C@H](NC(=O)[C@@H]2C[C@H](F)CN2S(=O)(=O)c2ccccc2)C(=O)O)cc1`, for which, on Integrin alpha-V/beta-1 (read-out: IC50), the IC50 was determined as 0.5 nM. Consider `Cc1cc(C)c(S(=O)(=O)N2CCC[C@H]2C(=O)N[C@@H](Cc2ccc(NC(=O)CCCCNC(=N)N)cc2)C(=O)O)c(C)c1`, for which the IC50 on Integrin alpha-V/beta-1 (cho, read-out: IC50) was greater than 10000 nM; at Integrin alpha-V/beta-1 (read-out: pIC50 (converted)), greater than 10000 nM. Take `Cc1ccc(S(=O)(=O)N2CCC[C@H]2C(=O)N[C@@H](Cc2ccc(NC(=O)CCCNC(=N)N)cc2)C(=O)O)cc1`: the IC50 at Integrin alpha-V/beta-1 (read-out: IC50) is 630 nM. Still for that read-out and setting: the result for `N=C(N)NCCCCC(=O)Nc1ccc(C[C@H](NC(=O)[C@@H]2CSCN2S(=O)(=O)c2ccccc2)C(=O)O)cc1` reads 16 nM; that for `N=C(N)NC12CC3CC(C1)CC(C(=O)Nc1ccc(C[C@H](NC(=O)[C@@H]4CCCN4S(=O)(=O)c4ccccc4)C(=O)O)cc1)(C3)C2`, 2500 nM. Still for that read-out and setting: the result for `Cc1cccc(NCCCC(=O)Nc2ccc(C[C@H](NC(=O)[C@@H]3CCCN3S(=O)(=O)c3ccccc3)C(=O)O)cc2)n1` reads 200 nM.

On to `CN(C)c1cccc2c(S(=O)(=O)N3CCC[C@H]3C(=O)N[C@@H](Cc3ccc(NC(=O)CCCCNC(=N)N)cc3)C(=O)O)cccc12`, for which the IC50 at Integrin alpha-V/beta-1 (read-out: IC50) was found to be 79 nM. On the same count and under the same terms, the figure for `N=C(N)NCCCC(=O)Nc1ccc(C[C@H](NC(=O)[C@@H]2CCCN2S(=O)(=O)c2ccccc2)C(=O)O)cc1` is 0.02 nM; for `N=C(N)Nc1ccc(C(=O)Nc2ccc(C[C@H](NC(=O)[C@@H]3CCCN3S(=O)(=O)c3ccccc3)C(=O)O)cc2)cc1` it is 800 nM. The same measure, in the same setting: the figure for `N=C(N)NCCCCC(=O)Nc1ccc(C[C@H](NC(=O)[C@@H]2CCN2S(=O)(=O)c2ccccc2)C(=O)O)cc1` is 160 nM; for `N=C(N)N[C@H]1CC[C@@H](C(=O)Nc2ccc(C[C@H](NC(=O)[C@@H]3CCCN3S(=O)(=O)c3ccccc3)C(=O)O)cc2)CC1` it is 2 nM.

On to `O=C(CCCCNC1=NCCN1)Nc1ccc(C[C@H](NC(=O)[C@@H]2CCCN2S(=O)(=O)c2ccccc2)C(=O)O)cc1`, for which the IC50 on Integrin alpha-V/beta-1 (read-out: IC50) is 0.31 to 0.32 nM; on Integrin alpha-V/beta-1 (read-out: pIC50 (converted)), 0.316 nM; against Integrin alpha-5/beta-1, greater than 10000 nM; against Integrin alpha-V/beta-3 it was greater than 10000 nM; on Integrin alpha-V/beta-8, greater than 10000 nM; on Integrin alpha-V/beta-5, 200 nM. `N=C(N)NCCCCC(=O)Nc1ccc(C[C@H](NC(=O)[C@@H]2C=CCN2S(=O)(=O)c2ccccc2)C(=O)O)cc1`: the IC50 at Integrin alpha-V/beta-1 (read-out: IC50) was 800 nM. With `N=C(N)Nc1ccc(CC(=O)Nc2ccc(C[C@H](NC(=O)[C@@H]3CCCN3S(=O)(=O)c3ccccc3)C(=O)O)cc2)cc1`, at Integrin alpha-V/beta-1 (read-out: IC50), the IC50 was determined as 50 nM. `C[C@@]1(C(=O)N[C@@H](Cc2ccc(NC(=O)CCCCNC(=N)N)cc2)C(=O)O)CCCN1S(=O)(=O)c1ccccc1`: the IC50 at Integrin alpha-V/beta-1 (cho, read-out: IC50) was greater than 10000 nM; on Integrin alpha-V/beta-1 (read-out: pIC50 (converted)), greater than 10000 nM.

`Cc1cc(F)ccc1S(=O)(=O)N1CCC[C@H]1C(=O)N[C@@H](Cc1ccc(NC(=O)CCCCNC(=N)N)cc1)C(=O)O`: the IC50 on Integrin alpha-V/beta-1 (read-out: IC50) amounted to 500 nM.
